Activity calls are given as the source filed them. The rule behind the calls is not given here.
Experiments:
[1] = system: Human immunodeficiency virus 1; test: Reactivation of latent HIV1 infected in human U1 cells assessed as increase in p24 production after 48 hrs by ELISA; format: functional, organism-based; settings: Human immunodeficiency virus 1, U1, 48 h; read-out: EC50
[2] = system: Human immunodeficiency virus 1; test: Reactivation of latent HIV1 infected in human U1 cells assessed as increase in p24 production after 48 hrs by ELISA relative to vorinostat; format: functional
Method in brief: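 U1 cells at 2x10^5 cells/ml incubated with a range of concentrations at 37 °C for 48 h. Supernatant p24 measured by HIV p24 ELISA. EC50 ± SD derived from 3 independent experiments.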

[3] = Cytotoxicity against human U937 cells assessed as reduction in cell viability after 48 hrs by CellTiter-Glo luminescent cell viability assay; format: cell-based, U-937
Method in brief: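 U937 cells (HIV-1-negative parental line of U1) at 2x10^5 cells/ml exposed to a range of concentrations for 48 h at 37 °C. Viability read by CellTiter-Glo luminescence. CC50 ± SD derived from 3 independent experiments.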

[4] = Selectivity index, ratio of CC50 for human U937 cells to EC50 for reactivation of latent HIV1 infected in human U1 cells; settings: U937 cells (CC50) and latent HIV-1 infected U1 cells (EC50)
[5] = system: Human immunodeficiency virus 1; test: Reactivation of latent HIV1 infected in human J-Lat A2 cells assessed as increase in GFP positive cells at 0.5 nM after 72 hrs by flow cytometric analysis; format: functional, organism-based
Method in brief: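 J-Lat (A2) cells express GFP on latent HIV-1 activation; 1x10^6 cells/well incubated with LRA(s), alone or in pairs (HDAC inhibitor TPB 0.3 µM or TPyB 1.0 µM), at 37 °C for 72 h; GFP+ cell frequency by flow cytometry; two independent experiments, one-tailed t-test.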

[6] = Cytotoxicity against human J-Lat (A2) cells assessed as effect on cell viability at 0.5 nM after 72 hrs by flow cytometric analysis; format: cell-based; settings: 0.0005 µM
Method in brief: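 J-Lat (A2) cells, 1x10^6 cells/well, exposed to LRA(s) at 37 °C for 72 h; percent viable cells read by flow cytometry, two independent experiments.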

Row | SMILES | EC50 [1] [nM] | fold change (FC) [2] | CC50 at 48 h [3] [nM] | selectivity ratio [4] | Activity [5] | Activity [6]
1 | C/C=C(/C)C(=O)O[C@H]1C(C)=C[C@]23C(=O)[C@@H](C=C(CO)[C@@H](O)[C@]12O)[C@H]1[C@@H](C[C@H]3C)C1(C)C [INGENOL MEBUTATE] | 4.8 | 9.7 | > 200 | > 42 | Active | Non-Toxic
2 | C/C=C1\NC(=O)[C@H]2CSSCC/C=C/[C@H](CC(=O)N[C@H](C(C)C)C(=O)N2)OC(=O)[C@H](C(C)C)NC1=O [ROMIDEPSIN] |  |  | 0.73 | 0.66 |  | 
3 | O=C(CCCCCCC(=O)Nc1ccccc1)NO [VORINOSTAT] |  |  | 780 |  |  | 
